In ChEMBL document CHEMBL4406804, “Discovery of a Potent Steroidal Glucocorticoid Receptor Antagonist with Enhanced Selectivity against the Progesterone and Androgen Receptors (OP-3633)” (J Med Chem, 2019):
Active and inactive are the calls of the source. The calls are words filed in the database; no cut-off is given here.

Assays:
Format in all cases: cell-based
[1] = target: T1, Androgen receptor (Homo sapiens, UniProt P10275); test: Agonist activity at human androgen receptor in human LNCAP cells harboring firefly luciferase gene after 20 hrs by One-Glo luciferase reporter gene assay
T1 sequence (P10275 whole entry): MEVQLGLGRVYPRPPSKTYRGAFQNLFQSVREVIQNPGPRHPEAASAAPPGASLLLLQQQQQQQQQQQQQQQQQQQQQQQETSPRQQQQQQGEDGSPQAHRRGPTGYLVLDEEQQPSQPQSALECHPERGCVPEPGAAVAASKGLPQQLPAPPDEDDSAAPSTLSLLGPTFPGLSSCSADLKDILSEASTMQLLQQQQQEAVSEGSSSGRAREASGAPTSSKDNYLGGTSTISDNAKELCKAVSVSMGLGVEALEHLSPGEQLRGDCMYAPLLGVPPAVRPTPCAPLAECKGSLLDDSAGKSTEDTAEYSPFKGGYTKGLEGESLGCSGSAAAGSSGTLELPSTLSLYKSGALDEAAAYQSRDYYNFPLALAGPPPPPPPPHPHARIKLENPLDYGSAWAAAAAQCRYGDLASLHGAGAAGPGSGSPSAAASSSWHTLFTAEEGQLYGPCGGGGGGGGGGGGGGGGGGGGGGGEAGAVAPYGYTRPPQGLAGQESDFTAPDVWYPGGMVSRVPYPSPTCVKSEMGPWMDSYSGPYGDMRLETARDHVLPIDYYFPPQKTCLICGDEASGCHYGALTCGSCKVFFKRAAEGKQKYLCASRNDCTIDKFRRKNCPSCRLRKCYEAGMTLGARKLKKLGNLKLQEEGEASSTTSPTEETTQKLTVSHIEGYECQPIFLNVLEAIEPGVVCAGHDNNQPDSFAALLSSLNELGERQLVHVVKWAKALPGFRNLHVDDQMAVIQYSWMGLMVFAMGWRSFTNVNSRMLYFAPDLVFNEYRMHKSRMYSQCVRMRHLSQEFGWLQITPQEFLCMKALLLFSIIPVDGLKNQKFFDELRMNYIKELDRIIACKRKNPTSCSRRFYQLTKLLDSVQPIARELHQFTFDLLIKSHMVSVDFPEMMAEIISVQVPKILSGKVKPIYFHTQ

[2] = target: T2, Glucocorticoid receptor (Homo sapiens, UniProt P04150); test: Antagonist activity at human glucocorticoid receptor expressed in CHO-K1 cells harboring firefly luciferase gene after 20 hrs by One-Glo luciferase reporter gene assay
T2 sequence (P04150 whole entry): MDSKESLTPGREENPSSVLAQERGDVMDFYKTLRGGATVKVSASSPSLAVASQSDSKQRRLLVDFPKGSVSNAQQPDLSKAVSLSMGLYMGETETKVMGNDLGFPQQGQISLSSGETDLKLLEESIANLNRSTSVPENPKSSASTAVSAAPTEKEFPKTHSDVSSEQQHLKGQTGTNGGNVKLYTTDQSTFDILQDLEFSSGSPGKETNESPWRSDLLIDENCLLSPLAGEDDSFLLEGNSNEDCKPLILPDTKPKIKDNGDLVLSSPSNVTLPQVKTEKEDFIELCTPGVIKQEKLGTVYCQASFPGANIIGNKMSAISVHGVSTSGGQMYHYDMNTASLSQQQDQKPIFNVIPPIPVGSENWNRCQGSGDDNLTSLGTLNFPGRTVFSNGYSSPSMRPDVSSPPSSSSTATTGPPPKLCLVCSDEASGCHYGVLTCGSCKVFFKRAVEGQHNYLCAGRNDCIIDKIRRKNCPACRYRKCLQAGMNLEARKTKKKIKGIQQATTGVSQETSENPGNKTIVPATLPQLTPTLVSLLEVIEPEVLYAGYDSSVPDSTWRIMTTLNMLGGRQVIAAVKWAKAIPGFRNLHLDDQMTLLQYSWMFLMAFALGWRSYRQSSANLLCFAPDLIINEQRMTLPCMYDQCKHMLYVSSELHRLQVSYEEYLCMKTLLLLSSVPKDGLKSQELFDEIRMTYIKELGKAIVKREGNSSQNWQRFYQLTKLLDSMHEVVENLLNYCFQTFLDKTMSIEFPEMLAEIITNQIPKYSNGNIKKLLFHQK

[3] = target: T3, Progesterone receptor (Homo sapiens) (UniProt P06401); test: Agonist activity at human progesterone receptor expressed in CHO-K1 cells harboring firefly luciferase gene after 20 hrs by One-Glo luciferase reporter gene assay
T3 sequence (whole entry): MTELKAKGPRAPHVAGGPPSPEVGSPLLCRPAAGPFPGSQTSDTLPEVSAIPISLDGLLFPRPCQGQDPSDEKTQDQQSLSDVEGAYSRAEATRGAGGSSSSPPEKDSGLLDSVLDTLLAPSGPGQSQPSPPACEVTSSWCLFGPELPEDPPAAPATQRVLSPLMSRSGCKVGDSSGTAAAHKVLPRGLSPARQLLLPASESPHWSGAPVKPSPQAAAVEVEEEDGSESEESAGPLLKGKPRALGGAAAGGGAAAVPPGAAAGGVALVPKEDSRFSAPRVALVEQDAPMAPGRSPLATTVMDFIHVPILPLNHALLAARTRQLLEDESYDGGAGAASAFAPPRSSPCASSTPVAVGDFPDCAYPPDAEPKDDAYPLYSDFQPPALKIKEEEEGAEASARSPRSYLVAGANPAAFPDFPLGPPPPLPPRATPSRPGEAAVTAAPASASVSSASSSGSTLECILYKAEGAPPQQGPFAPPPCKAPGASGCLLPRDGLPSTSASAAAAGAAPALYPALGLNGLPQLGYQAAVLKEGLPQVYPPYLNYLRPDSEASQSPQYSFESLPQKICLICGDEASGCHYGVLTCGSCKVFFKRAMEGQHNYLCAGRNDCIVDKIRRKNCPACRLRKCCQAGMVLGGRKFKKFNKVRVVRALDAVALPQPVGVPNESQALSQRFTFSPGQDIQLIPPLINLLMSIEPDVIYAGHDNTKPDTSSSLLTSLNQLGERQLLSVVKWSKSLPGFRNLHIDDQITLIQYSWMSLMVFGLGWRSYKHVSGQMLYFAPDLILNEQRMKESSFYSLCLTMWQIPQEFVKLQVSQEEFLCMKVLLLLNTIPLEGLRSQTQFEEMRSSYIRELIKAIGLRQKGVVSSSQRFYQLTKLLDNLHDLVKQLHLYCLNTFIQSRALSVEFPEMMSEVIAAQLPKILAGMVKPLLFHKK
Outline: (§1)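 Cell-based luciferase reporter assays for GR, AR and PR, run in agonist and antagonist modes. Potency and Emax are averages of at least two determinations, reported with SD.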

[4] = target: T4, Progesterone receptor (Homo sapiens, UniProt P06401); test: Antagonist activity at human progesterone receptor expressed in CHO-K1 cells harboring firefly luciferase gene after 20 hrs by One-Glo luciferase reporter gene assay; outline: as §1
T4 sequence (P06401 whole entry): T3 sequence (whole entry)

[5] = target: T1, Androgen receptor; test: Agonist activity at human androgen receptor in human LNCAP cells harboring firefly luciferase gene after 20 hrs by One-Glo luciferase reporter gene assay relative to mifepristone; outline: as §1
[6] = target: T1, Androgen receptor; test: Antagonist activity at human androgen receptor in human LNCAP cells harboring firefly luciferase gene after 20 hrs by One-Glo luciferase reporter gene assay; outline: as §1
[7] = species: Homo sapiens; test: Selectivity ratio, ratio of IC50 for human androgen receptor in human LNCAP cells to IC50 for human glucocorticoid receptor expressed in CHO-K1 cells harboring firefly luciferase gene

SMILES	EC50 [1] [nM]	IC50 [2] [nM]	agonist activity [3]	IC50 [4] [nM]	Emax at 20 h [5] [%]	IC50 [6] [nM]	Ratio [7]
CC#C[C@]1(O)CC[C@H]2[C@@H]3CCC4=CC(=O)CC[C@]4(C)[C@H]3[C@@H](c3ccc(OC)cc3)C[C@@]21C	> 2500	58.3	inactive	1690	14.1	561	
CC#C[C@]1(O)CC[C@H]2[C@@H]3CCC4=CC(=O)CC[C@]4(C)[C@H]3[C@@H](c3ccc(-n4cccc4)cc3)C[C@@]21C	> 2500	52.2	inactive	523	16.5	354	
CC#C[C@]1(O)CC[C@H]2[C@@H]3CCC4=CC(=O)CC[C@]4(C)[C@H]3[C@@H](c3ccc(N(C)CCOC)cc3)C[C@@]21C	> 2500	52.1	inactive	1640	20	1300	
CCN(CC)c1ccc([C@H]2C[C@@]3(C)[C@@H](CC[C@@]3(O)C#CC(C)(C)C)[C@@H]3CCC4=CC(=O)CC[C@@H]4[C@H]32)cc1	> 2500	13.9	inactive	6	9.4	263	10 to 30
COCC#C[C@]1(O)CC[C@H]2[C@@H]3CCC4=CC(=O)CC[C@]4(C)[C@H]3[C@@H](c3ccc(N(C)C)cc3)C[C@@]21C	> 2500	116	inactive	4240	17.5	> 5000	
CN1CCN(c2ccc([C@H]3C[C@@]4(C)[C@@H](CC[C@@]4(O)C#CC(C)(C)C)[C@@H]4CCC5=CC(=O)CC[C@@H]5[C@H]43)cc2)CC1	> 2500	35.8	inactive	25.4	7.9	1010	10 to 30
CCC(C)(C)C#C[C@]1(O)CC[C@H]2[C@@H]3CCC4=CC(=O)CC[C@@H]4[C@H]3[C@@H](c3ccc(N(C)C)cc3)C[C@@]21C	> 2500	12.7	inactive	21.1	7.3	175	10 to 30
CN(C)c1ccc([C@H]2C[C@@]3(C)[C@@H](CC[C@@]3(O)C#CC(F)(F)F)[C@@H]3CCC4=CC(=O)CC[C@]4(C)[C@H]32)cc1	> 2500	47.2	inactive	910	7.3	642	
CC#C[C@]1(O)CC[C@H]2[C@@H]3CCC4=CC(=O)CC[C@]4(C)[C@H]3[C@@H](c3ccc(N4CCCC4)cc3)C[C@@]21C	> 2500	57.9	inactive	4070	10.6	3150	
CCC#C[C@]1(O)CC[C@H]2[C@@H]3CCC4=CC(=O)CC[C@]4(C)[C@H]3[C@@H](c3ccc(N(C)C)cc3)C[C@@]21C	> 2500	73.7	inactive	1550	13.2	2960	
CC(C)C#C[C@]1(O)CC[C@H]2[C@@H]3CCC4=CC(=O)CC[C@]4(C)[C@H]3[C@@H](c3ccc(N(C)C)cc3)C[C@@]21C	> 2500	62	inactive	2080	8.3	> 5000	
CC#C[C@]1(O)CC[C@H]2[C@@H]3CCC4=CC(=O)CC[C@]4(C)[C@H]3[C@@H](c3ccc(N(C)C(C)C)cc3)C[C@@]21C	1140	20.6	inactive	527	55.9	2250	
CC#C[C@]1(O)CC[C@H]2[C@@H]3CCC4=CC(=O)CC[C@]4(C)[C@H]3[C@@H](OCc3ccc(Cl)cc3)C[C@@]21C	1890	17.6	inactive	8.2	47.8	85	
